Assays:
Assay type in all cases: functional
LNCaP [1] = assay: Inhibition of cell growth was determined in LNCaP cell line of Human prostate tumor using MTT assay, on day 6 after treatment; details: read-out: ID50 (the source's name)
In short: (§1)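 MTT growth assay on human prostate tumour cells seeded in microtitre plates and incubated overnight at 37 °C in humidified 95% air/5% CO₂. Diluted drug stocks were added to the middle 8 columns, with buffer controls in the outer columns. Each concentration was run in quadruplicate. ID₅₀ is the concentration giving 50% growth inhibition on day 6 of treatment.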

PC-3 = assay: Inhibition of cell growth was determined in PC-3 cell line of human prostate tumor using MTT assay, on day 6 after treatment; details: read-out: ID50 (the source's name); in short: as §1
DU-145 = assay: Inhibition of cell growth was determined in DU145 cell line of human prostate tumor using MTT assay, on day 6 after treatment; details: read-out: ID50 (the source's name); in short: as §1
DuPro = assay: Inhibition of cell growth was determined in DUPRO cell line of human prostate tumor using MTT assay, on day 6 after treatment; details: read-out: ID50 (the source's name); in short: as §1
LNCaP [2] = assay: Inhibition of cell growth was determined in LNCaP cell line of human prostate tumor using MTT assay, on day 6 after treatment; details: 144 h, read-out: ID50 (the source's name); in short: as §1

Which IC50 (LNCaP [1]; Homo sapiens, LNCaP, 144 h) does the source give for `CCNC/C=C\CNC/C=C\CNCCCCNCC` here?
The IC50 was 690 nM.

And the IC50 (PC-3; Homo sapiens, PC-3, 144 h)?
The IC50 was > 31200 nM.

For `CCNCCCCNC/C=C/CNCCCCNCC`, which IC50 (DU-145; Homo sapiens, DU-145, 144 h) is on record?
Its IC50 is 220 nM.

And the IC50 (LNCaP [1]; Homo sapiens, LNCaP, 144 h)?
Its IC50 is 497 nM.

How did the IC50 (LNCaP [1]; Homo sapiens, LNCaP, 144 h) turn out when `CCNC/C=C\CNCCCCNCCCCNCC` was run?
Its IC50 is 210 nM.

With `CCNCCCCNC/C=C\CNCCCCNCC` as the compound, how does the IC50 (DU-145; Homo sapiens, DU-145, 144 h) read?
Its IC50 is 30 nM.

And the IC50 (LNCaP [1]; Homo sapiens, LNCaP, 144 h)?
Its IC50 is 65 nM.

And the IC50 (PC-3; Homo sapiens, PC-3, 144 h)?
The IC50 was > 31200 nM.

What does the source list for `CCNCCCCNCC#CCNCCCCNCC`?
IC50 (DuPro; 144 h): 3200 nM; IC50 (LNCaP [1]; Homo sapiens, LNCaP, 144 h): 2200 nM; IC50 (PC-3; PC-3, 144 h): > 31200 nM

`CCNCCCCNCc1ccccc1CNCCCCNCC` was tested. Which IC50 (DuPro; Homo sapiens, DuPro, 144 h) did it give?
The IC50 was > 31200 nM.

And the IC50 (LNCaP [1]; Homo sapiens, LNCaP, 144 h)?
Its IC50 is > 31200 nM.

And the IC50 (PC-3; Homo sapiens, PC-3, 144 h)?
Its IC50 is > 31200 nM.

For `CCNC/C=C\CNCCCCNC/C=C\CNCC`, which IC50 (DU-145; Homo sapiens, DU-145, 144 h) is on record?
Its IC50 is 130 nM.

And the IC50 (LNCaP [1]; Homo sapiens, LNCaP, 144 h)?
The IC50 was 3000 nM.

What about the IC50 (PC-3; Homo sapiens, PC-3, 144 h) of the same compound?
Its IC50 is 700 nM.

For `CCNC/C=C\CNC/C=C\CNC/C=C\CNCC`, which IC50 (LNCaP [1]; Homo sapiens, LNCaP, 144 h) is on record?
The IC50 was 770 nM.

Which results are given for `CCNCCCCNCC1CC1CNCCCCNCC` (stereo in doubt; 4)?
IC50 (DuPro): 59 nM; IC50 (DU-145): 16 nM; IC50 (LNCaP [1]): 210 nM; IC50 (PC-3): 1600 nM

With `CCNCCCCNCC1CC1CNCCCCNCC` (stereo in doubt; 7) as the compound, how does the IC50 (DU-145; Homo sapiens, DU-145, 144 h) read?
The IC50 was 20 nM.

And the IC50 (LNCaP [1]; Homo sapiens, LNCaP, 144 h)?
The IC50 was 170 nM.

And the IC50 (PC-3; Homo sapiens, PC-3, 144 h)?
Its IC50 is 1400 nM.

Which results are given for `CCNCCCCNCC1CCC1CNCCCCNCC` (stereo in doubt; 10)?
IC50 (DuPro): 80 nM; IC50 (LNCaP [1]): 210 nM

With `CCNCCCCNCC1CCC1CNCCCCNCC` (stereo in doubt; 13) as the compound, how does the IC50 (DuPro) read?
Its IC50 is 300 nM.

What about the IC50 (DU-145; Homo sapiens, DU-145, 144 h) of the same compound?
Its IC50 is 21 nM.

And the IC50 (LNCaP [1])?
The IC50 was 700 nM.

What about the IC50 (PC-3; Homo sapiens, PC-3, 144 h) of the same compound?
The IC50 was 4700 nM.

For `CCNCCCCNCCCCNCCCCNCC` [DIETHYLHOMOSPERMINE], which IC50 (DuPro; Homo sapiens, DuPro, 144 h) is on record?
The IC50 was 200 nM.

And the IC50 (DU-145; Homo sapiens, DU-145, 144 h)?
The IC50 was 30 nM.

And the IC50 (PC-3; Homo sapiens, PC-3, 144 h)?
Its IC50 is 700 nM.

And the IC50 (LNCaP [2])?
Its IC50 is 100 nM.
